Like-named read-outs stand apart in the source and are kept apart here.
How the values were obtained:
M. mazei Connectase = experiment: Time course of the Connectase reaction with one primary substrate; assay type: biochemical; settings: 0.9 µM M. mazei Connectase, 3.7 µM Ub-(5)KDPGA(10), 37 °C
How it was run: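 M. mazei Connectase-His6 incubated with His6-Ub-(5)KDPGA(10) primary substrate only, no secondary substrate. Buffer: 50 mM acetate/MES/Hepes, 150 mM NaCl, 50 mM KCl, 5 mM TCEP, pH 7.0. Time points were stopped with 2% SDS and run on Coomassie-stained 12% gels.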

[1] = system: Ub-(5)KDPGA(15) and PGA(15)-Ub substrates; experiment: Reaction rates of M. mazei Connectase at different temperatures; assay type: biochemical
How it was run: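 His6-Ub-(5)KDPGA(15) and PGA(15)-Ub-His6, each 6.25 µM, incubated with M. mazei Connectase-His6 at 400× lower concentration, at 25 °C, 37 °C or 50 °C. Buffer: 50 mM acetate/MES/Hepes, 150 mM NaCl, 50 mM KCl, 5 mM TCEP, pH 7.0. Time points were stopped with 2% SDS and run on Coomassie-stained 12% gels. Bands were quantified to give rates.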

[2] = system: ubiquitin ligation substrates (Ub-(5)KDPGA(15)/PGA(15)-Ub; Ub-[…]/GGG-Ub); assay type: biochemical
LPETG and GGG substrates = settings: cited from earlier work

B1: Ub-(5)KDPGA(10): C. subterraneum ubiquitin fused C-terminally to M. mazei MtrA residues 148 to 167 (protein)
chain: MHHHHHHGSMKIKIVPAVGGGSPLELEVAPNATVGAVRTKVCAMKKLPPDTTRLTYKGRALKDTETLESLGVADGDKFVLITRTVGGRELASKDPGAFDADPLVVEI
fraction of substrate modified (conjugate with Connectase) at any time (M. mazei Connectase): ~7%

B2: M. mazei Connectase: sequence-specific protein ligase, monomeric homolog of 20S proteasome subunits from Methanosarcina mazei (protein)
chain: MTLVIAFIGKNGAVMAGDMREITFEGEKPDREKLEKELYSGSIVTDEEMQKKAEEFGVKITVADCKEKVSERNGVLVGEVSSAEGGVVKKRRLYASAGNFAIAELINTEMTLTSQGKGSNFIAFGNEFTKQVANKCFKDNWTKKSNLQDAVKILILCMETVARKTASVSKQFMIVQTASNADVLKVVEKDRNC
modifications: left off: Strep, C-terminal, kept
temperature of maximum activity [1]: 50 °C | ligase activity of Connectase relative to optimized SrtA5* ([2]; 100 µM substrates each, Connectase 50 °C, Sortase 37 °C): > 40 x | ligation yield ([2]; protein-protein ligation of two ubiquitin molecules, equimolar substrates): ~50%

B3: SrtA5*: evolved SrtA pentamutant with significantly increased activity (protein)
chain: MQAKPQIPKDKSKVAGYIEIPDADIKEPVYPGPATREQLNRGVSFAEENESLDDQNISIAGHTFIDRPNYQFTNLKAAKKGSMVYFKVGNETRKYKMTSIRNVKPTAVEVLDEQKGKDKQLTLITCDDYNEETGVWETRKIFVATEVKLEHHHHHH
Km (LPETG and GGG substrates; read-out: KM GGG): 4700 µM | Km (LPETG and GGG substrates; read-out: KM LPETG): 170 µM | ligase activity of SrtA5* compared with SrtA ([2]; Ub-GGSLPETGGG and GGG-Ub substrates, 37 °C): ~100 x

B4: SrtA: S. aureus Sortase A without membrane anchor, reference ligase (protein)
chain: MRGSHHHHHHGSQAKPQIPKDKSKVAGYIEIPDADIKEPVYPGPATPEQLNRGVSFAEENESLDDQNISIAGHTFIDRPNYQFTNLKAAKKGSMVYFKVGNETRKYKMTSIRDVKPTDVEVLDEQKGKDKQLTLITCDDYNEKTGVWEKRKIFVATEVK
kcat Ligation/kcat Hydrolysis (LPETG and GGG substrates): ≈ 3.3

From publication PMC7980362 (Proceedings of the National Academy of Sciences of the …, 2021)
